Results as given in article PMC4827469 (ACS Central Science, 2015).
Read-outs that look alike come from different tables or passages of the source.

How the values were obtained:
[1] = system: LNCaP; conditions: read-out: IC50 reported in the lit.; natural product, LNCaP (CCRC-60088) ref 1; cited from earlier work
[2] = system: H838 tumor cell line; conditions: H838 tumor cell line ref 23 (Ho et al., Biomed. Pharmacother. 2014); cited from earlier work
[3] = system: panel of human tumor cell lines; test: panel of human tumor cell lines in vitro; type: cell-based
Outline: (§1)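 Cells grown in medium with 10% FBS and exposed to test compound for 72 h. Viability read by MTS or MTT stain, and IC50 derived from the readings.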

[4] = system: H441; conditions: read-out: IC50 reported in the lit.; H441, KMUH ref 2c; cited from earlier work
[5] = system: Hep 3B tumor model; conditions: initial tumor sizes 50–70 mm^3 ref 2a, 19; cited from earlier work
[6] = system: PANC-1; conditions: read-out: IC50 reported in the lit.; PANC-1 (48 h), ATCC, SRB assay ref 2f; cited from earlier work
[7] = metabolite identification/biotransformation, rat liver microsomes; type: in vitro ADME
[8] = system: HepG2; test: in vitro cytotoxicity assay; type: cell-based; conditions: Homo sapiens, HepG2, 72 h, read-out: IC50 (72 h)
Outline: as §1

[9] = system: Hep 3B HCC tumor xenografts; test: in vivo antitumor activity, subcutaneous Hep3B HCC xenograft in NSG mice; parameters: species or system mouse; conditions: female NSG mice, 50 mg/kg ip daily for 14 days
Outline: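 Hep 3B hepatocellular carcinoma xenograft in mice, dosed per schedule. Paclitaxel positive control given iv at 24 mg/kg qd×5. Tumor growth inhibition, body weight and signs of toxicity monitored. Error given as SE computed from the average deviation.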

[10] = system: Hep3B; conditions: 5% FBS, 48 h incubation, SRB stain ref 2a; cited from earlier work
[11] = system: A549 subcutaneous xenografts; conditions: NOD/SCID mice, 2 weeks of oral 30 and 60 mg/kg ref 18; cited from earlier work
[12] = system: A549; conditions: read-out: IC50 reported in the lit.; A549 (12 h), KMUH ref 2c; cited from earlier work
[13] = metabolite identification/biotransformation, human liver microsomes; type: in vitro ADME
[14] = mouse pharmacokinetic study; type: in vivo; conditions: male, Balb/C, whole blood, 50 mg/kg
[15] = system: MDA-MB-231; conditions: read-out: IC50 reported in the lit.; natural product, MDA-MB-231 (CCRC-60425) ref 1; cited from earlier work
[16] = system: AsPC-1; test: in vitro cytotoxicity assay; type: cell-based; conditions: Homo sapiens, ASPC1, 48 h
[17] = system: HepG2; conditions: HepG2, 5% FBS, 48 h incubation, SRB stain ref 2a; cited from earlier work
[18] = system: A549; test: in vitro cytotoxicity assay; type: cell-based, human
[19] = metabolite identification/biotransformation, mouse liver microsomes; type: in vitro ADME; conditions: 1 mg/ml protein, 5 µM drug, 1 mM NADPH, 37 °C
[20] = system: AsPC-1; conditions: read-out: IC50 reported in the lit.; AsPC-1 (48 h), ATCC, SRB assay ref 2f; cited from earlier work
[21] = system: PANC-1; test: in vitro cytotoxicity assay; type: cell-based; conditions: Homo sapiens, PANC-1, 48 h
[22] = system: H441; test: in vitro cytotoxicity assay; type: cell-based; conditions: Homo sapiens, NCI-H441, 72 h, read-out: IC50 (72 h)
Outline: as §1

**Q.** Which IC50 [1] does the source give for `COC1=C(OC)[C@H](O)[C@H](C/C=C(\C)CC/C=C(\C)CCC=C(C)C)[C@@H](C)C1=O` [Compound 1, Antroquinonol A] here?
**A.** 6.1 ± 0.07 µM

**Q.** And the IC50 [2]?
**A.** ~3 µM

**Q.** And the “fold less cytotoxic than reported for the natural product” value ([3]; cell lines of Table 1 except A549)?
**A.** 3–70 fold

**Q.** And the “cytotoxicity in tumor cell line panel” value ([3]; panel of Table 1)?
**A.** only micromolar activity

**Q.** What about the IC50 [4] of the same compound?
**A.** 25 µM

**Q.** What about the “antitumor activity reported in the literature” value [5] of the same compound?
**A.** statistically significant antitumor activity

**Q.** And the IC50 [6]?
**A.** 19 µM

**Q.** And the “biotransformation in liver microsomes” value [7]?
**A.** rapidly converted to a major metabolite

**Q.** What about the IC50 [8] of the same compound?
**A.** > 25 µM

**Q.** What about the “tolerability” value [9] of the same compound?
**A.** generally well-tolerated with no overt signs of toxicity

**Q.** And the weight loss [9]?
**A.** ~4%

**Q.** What about the GI50 [10] of the same compound?
**A.** > 30 µM

**Q.** And the “antitumor effect reported” value [11]?
**A.** tumor growth suppression

**Q.** What about the IC50 [12] of the same compound?
**A.** 25 µM

**Q.** What about the “biotransformation in liver microsomes” value [13] of the same compound?
**A.** rapidly converted to a major metabolite

**Q.** What about the AUC(0-t) ([14]; ip) of the same compound?
**A.** 2.29 ± 0.142 µM·h

**Q.** What about the Cmax ([14]; ip) of the same compound?
**A.** 457 ± 45 nM

**Q.** And the Tmax ([14]; ip)?
**A.** 4 ± 3 h

**Q.** What about the AUC(0-t) ([14]; po) of the same compound?
**A.** 0.266 ± 0.088 µM·h

**Q.** And the Cmax ([14]; po)?
**A.** 79 ± 52 nM

**Q.** What about the Tmax ([14]; po) of the same compound?
**A.** 2 ± 1 h

**Q.** What about the IC50 [15] of the same compound?
**A.** 2.6 ± 0.05 µM

**Q.** What about the IC50 [16] of the same compound?
**A.** > 25 µM

**Q.** And the GI50 [17]?
**A.** 0.22 µM

**Q.** And the “fold more potent than previously reported” value ([18]; A549)?
**A.** ~4 fold

**Q.** What about the IC50 ([18]; Homo sapiens, A549, 12 h, A549 (12 h) (ATCC), 1 triplicate, 15 duplicate) of the same compound?
**A.** 6.7 ± 2.5 µM

**Q.** And the “biotransformation in liver microsomes” value [19]?
**A.** rapidly converted to a major metabolite

**Q.** And the IC50 [20]?
**A.** 20 µM

**Q.** What about the IC50 [21] of the same compound?
**A.** > 25 µM

**Q.** What about the IC50 [22] of the same compound?
**A.** > 25 µM
